This is a sample that favours compounds with a hit; in the whole collection about 6.4% have one here.
CHOP inhibitor = blocks CHOP induction under ER stress | 3.8% of 220,000 active | CHO-K1 CHOP-promoter luciferase, tunicamycin-induced, 15-18 h | inhibition, % at 10 µM;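 active means compounds that reduced the stress-induced luciferase reporter signal by more than about 70% of percent inhibition, limit read from the data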;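 further: 0% = tunicamycin plus vehicle and 100% = wells without tunicamycin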
TbMetRS inhib = blocks T. brucei methionyl-tRNA synthetase activity. purified T. brucei MetRS, ATP depletion, Kinase-Glo luminescence. inhibition, % at 11.9 µM. 0.4% of 360,000 active. AID 624268;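 active means inhibition above a per-plate cutoff of the control wells' mean inhibition plus 3 SD, cut at about 5.5% in these data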;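 further: 0% = DMSO wells median and 100% = median of wells with control inhibitor compound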
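Test system: purified T. brucei MetRS enzyme. Also added: ATP, methionine and E. coli bulk tRNA substrates. Compound: 11.9 µM single point. Schedule: 15 min enzyme-compound preincubation, 2 h reaction, 10 min detection, 25 °C. Signal: luciferase luminescence of residual ATP, Kinase-Glo. Evaluation: percent inhibition versus plate control medians. Controls: DMSO wells, low control.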
WT yeast gro inh = growth inhibition of WT yeast, mitochondrial fusion screen; 2.1% of 190,000 active; mitochondrial fusion phenotypic screen, WT strain; inhibition, % at 10 µM; AID 1362; in the data active means inhibition above about 58%; tested in S. cerevisiae
EBV gp42 block = EBV gp42 inhibition. Q1HVG2. Fluorescence polarization binding assay, mP read-out. inhibition, % (tested at 21.74 µM). 0.42% of 220,000 active. AID 1085; in the data active means inhibition above about 50%
Target sequence (Q1HVG2 whole entry, looked up): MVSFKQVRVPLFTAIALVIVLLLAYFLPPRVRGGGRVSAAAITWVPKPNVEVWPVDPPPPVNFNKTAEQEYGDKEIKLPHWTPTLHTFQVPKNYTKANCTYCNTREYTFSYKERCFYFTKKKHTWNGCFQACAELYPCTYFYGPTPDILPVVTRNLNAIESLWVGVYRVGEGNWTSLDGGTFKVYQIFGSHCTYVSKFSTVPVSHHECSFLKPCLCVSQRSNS
MPTP block = blocks calcium-induced mitochondrial swelling; 1.4% of 360,000 active; inhibition, % at 10 µM; AID 602449; isolated mouse mitochondria, Ca2+ swelling absorbance, 30 min;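 active means inhibition of 50% or more, scaled per plate between neutral and stimulator controls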;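 further: 0% = DMSO wells given calcium and 100% = 1 mM EGTA wells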
GRIN3A LBD mod = modulators (binders) of human NR3A ligand-binding domain; NR3A LBD differential scanning fluorimetry, Tm shift; 0% = protein alone, 100% = glycine-bound protein; Tm shift relative to glycine control, % at 25 µM; 2.5% of 340,000 active; AID 1259313;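 active means melting temperature shift of at least 10% of the positive control shift, at one fixed dose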
Active calls of the source: *; / = no result given.

SMILES	CHOP inhibitor	TbMetRS inhib	WT yeast gro inh	EBV gp42 block	MPTP block	GRIN3A LBD mod
COC(=O)c1cc2oc(C)cc2n1CC(=O)Nc1ccc(OC)c(OC)c1OC	1.4	/	13.2	-1.8	/	/
Cc1cc(S(=O)(=O)N2CCOCC2)ccc1NC(=O)c1ccc(F)cc1	/	-0.7	/	/	0.4	-3.6
COc1ccc(C=O)cc1COc1ccc2c(c1)OCO2	/	-0.2	/	/	0.5	0.8
C/C(=C\C(=O)c1ccc(F)cc1)NCc1ccc2c(c1)OCO2	1.3	0.1	19.9	-10.6	-0.5	14.5*
CC(C)Cn1c(=O)c2sccc2n2c(CCCC(=O)NC3CCN(Cc4ccccc4)CC3)nnc12	/	-0.2	/	/	-1.5	1.0
COc1ccc(CN(C(=O)c2ccco2)c2ccccc2)cc1	12.8	-0.3	21.4	-1.4	-5.4	-0.9
Cc1ccc(S(=O)(=O)N2[C@@H](c3ccc(C(C)(C)C)cc3)C(C(=O)O)=CC[C@H]2c2ccc(Cl)c(Cl)c2)cc1	/	-0.5	/	/	0.4	-5.7
Nc1ccc(C(=O)Nc2ccc3nc(-c4cccnc4)[nH]c3c2)cc1	-7.8	-1.1	-12.0	13.3	4.8	12.6*
Cc1cc(C)n(-c2nc(C)nc3c2cnn3-c2ccccc2)n1	-2.6	0.2	65.5*	-10.8	4.0	0.5
Cc1sc2nc(SCC(=O)NCc3ccco3)n(C)c(=O)c2c1C	37.1	-0.3	7.5	-2.4	-0.1	0.1
CC1C(=O)CC(c2ccccc2)N(C)C1c1ccccc1 (stereo not drawn)	78.8*	-1.0	23.2	5.1	0.1	1.9
Cn1c(CN2CCN(C(=O)c3ccccc3)CC2)nc2cc([N+](=O)[O-])ccc21	17.6	-0.6	8.7	3.3	2.0	-1.8
CCOC(=O)N/N=C/c1ccc(OC)c(O)c1	-8.3	0.0	5.5	-22.2	2.0	-1.7
CN(C)c1ccc(N=C/C=C2\N(C)c3ccccc3C2(C)C)cc1	-31.2	-0.5	21.4	-73.3	12.8	-2.5
c1csc(CNc2nc(-c3cccs3)nc3ccccc23)c1	-6.2	-0.2	79.0*	20.2	3.3	9.9
C=CCn1c(SCC(=O)Nc2ccccc2F)nnc1C(C)NC(=O)c1ccccc1F (stereo not drawn)	/	0.4	/	/	-1.4	0.2
CCN(C(=O)CSc1nc2ccc(C)cc2[nH]1)C1CCS(=O)(=O)C1 (stereo not drawn)	/	0.3	/	/	-2.5	1.9
Cc1cc(N/N=C2\CC(C)CC(C)(C)C2)nc2ccccc12 (stereo not drawn)	46.9	-0.4	75.9*	-11.1	1.1	1.4
COc1ccccc1NC(=O)CS(=O)(=O)c1cn(CC(=O)N2CCCC2)c2ccccc12	/	-0.6	/	/	0.5	0.7
CC(=O)c1c(C)[nH]c(C(=O)COC(=O)c2c(-c3ccccc3)noc2C)c1C	/	-0.3	/	/	-0.1	-7.4
CCOc1ccc(OCc2ccc(C(=O)N/N=C(\C)c3ccccn3)cc2)cc1	52.6	-0.2	5.2	-8.5	-2.2	-0.5
CN(C)Cc1c(C(=O)N/N=C/c2cccnc2)nnn1-c1nonc1N	/	-0.2	/	/	-2.2	-0.7
Cc1cc(C)c(C)c(S(=O)(=O)NC2CCN(Cc3ccccc3)CC2)c1C	79.4*	-0.7	14.7	-7.3	-0.9	2.4
C[C@H](CO)N1C[C@H](C)[C@@H](CN(C)S(=O)(=O)c2ccccc2)Oc2ccc(NS(=O)(=O)c3ccc(F)cc3)cc2C1=O	/	-0.3	/	/	-0.5	-0.6
COc1cccc(/C=N/NC(=O)c2ccc(OCc3cccc(Br)c3)cc2)c1	3.2	1.0	10.4	-6.7	28.5	28.6*
SMILES	CHOP inhibitor	TbMetRS inhib	WT yeast gro inh	EBV gp42 block	MPTP block	GRIN3A LBD mod
Cc1ccc(N=C2NC(=O)/C(=C\c3ccsc3)S2)c(C)c1	71.8*	-0.3	83.3	1.3	13.3	-15.7
O=C(NCc1ccccc1)c1ccc(C(=O)NCc2ccccc2)cc1	/	-0.5	/	/	1.3	-1.4
Cc1ccc(/C=[N+](/C)[O-])cc1	4.4	-1.3	-5.3	-16.4	-1.4	-1.4
N#Cc1c(N)nc2c(c1-c1ccc3c(c1)OCO3)CCc1ccccc1-2	56.7	-0.7	62.1*	-1.2	1.7	-3.4
FC(F)(F)c1cc(-c2ccco2)nc(NCc2cccs2)n1	-23.9	-0.2	6.7	-19.5	2.4	-5.0
COc1ccc(CCn2ccc(O)c(Cc3ccc(Cl)cc3)c2=O)cc1OC	56.6	-0.5	-0.5	13.7	0.7	1.5
O=C(NNc1c2ccccc2nc2ccccc12)c1ccc(Cl)cc1	/	0.4	/	/	6.0	-3.6
Cc1cn([C@H]2C[C@H](O)[C@@H](CNCc3ccc(N4CCN(C)CC4)cc3F)O2)c(=O)[nH]c1=O	/	0.3	/	/	0.6	/
CSc1nc(C)c2c(c1C#N)CCCC2	91.8*	-2.1	2.0	2.4	3.5	0.7
Cc1ccc(-n2c(-c3ccccc3)cc(/C=N/NC(=O)CC#N)c2-c2ccccc2)cc1	47.4	/	73.0*	0.2	/	/
Oc1c(-c2cc(-c3ccco3)[nH]n2)ccc2ccccc12	75.0*	-0.6	13.1	-1.6	11.8	20.6*
CCOC(=O)c1c(C)n(C)c2cc(-c3ccc(F)cc3)c(O)cc12	79.4*	0.3	-7.3	-0.9	2.5	1.6
Brc1cccc(-c2nnc(-c3ccccc3)o2)c1	75.3*	-1.2	7.1	-1.1	2.8	1.8
COc1cc(/C=C(\C#N)c2nc(-c3cc4ccccc4oc3=O)cs2)ccc1O	-18.1	-0.3	-12.2	-66.0	12.1	8.4
C=CCOc1ccc2ccccc2c1CNCCCN1CCOCC1	6.1	-0.6	64.2*	-7.2	1.6	0.5
CCN(CC)CCN(Cc1cc2cc(C)ccc2[nH]c1=O)C(=O)Nc1ccccc1OC	1.3	0.3	7.9	0.1	-2.5	-0.9
COc1cccc(C(=O)/C=C/Nc2ccc(S(=O)(=O)Nc3cccc(C(C)=O)c3)cc2)c1	61.3	-0.4	-2.9	-7.7	30.3	12.6*
O=C(COC(=O)COc1ccc(Br)cc1)NCCC1=CCCCC1	23.4	1.2	-12.5	-4.5	0.3	12.2*
CCOc1ccc(NC(=O)c2ccc(NS(=O)(=O)c3cccs3)cc2)cc1	/	-0.8	/	/	-1.3	23.9*
N#Cc1c(N)c(C#N)c(-c2ccc3c(c2)OCO3)c2c1CCCC2	27.6	-0.9	-0.3	5.2	-1.0	-5.3
O=C(CCN1CCN(Cc2ccccc2)CC1)NNC(=O)Nc1cccc(C(F)(F)F)c1	/	0.2	/	/	1.6	2.2
COc1ccc(S(=O)(=O)Nc2ccc3oc4ncccc4c(=O)c3c2)cc1OC	1.3	0.2	/	-10.2	9.8	0.5
CCCCCc1c(C)nc(N2CCc3ccccc32)[nH]c1=O	73.0*	-0.9	2.9	-15.9	-0.3	2.1
Cc1noc(C)c1COc1ccc(C(=O)OCC(=O)c2ccc3c(c2)OCCO3)cc1	1.2	-0.4	11.7	-13.1	-3.2	11.3*
O=C(CSc1nc2scc(-c3ccco3)c2c(=O)n1-c1ccccc1)NCC1CCCO1 (stereo not drawn)	100.5*	-1.0	2.8	7.6	11.1	3.8
Cc1ccccc1NC(=O)COC(=O)C1(C)CC1(Cl)Cl (stereo not drawn)	2.9	-0.7	0.3	-10.1	-0.1	-0.6
CCN(c1ccccc1)c1ncnc2c1cnn2-c1ccccc1	79.5*	0.4	0.9	-5.5	2.8	0.4
Cc1ccc(-c2nc(Nc3cccc(O)c3)c3ccccc3n2)cc1	/	-0.3	/	/	2.0	42.4*
CCOC(=O)Cc1csc(NC(=O)c2cccc(OC)c2)n1	-2.0	0.1	-2.2	1.3	-0.6	0.7
